Experimental findings from PubChem BioAssay AID492978 (The Scripps Research Institute Molecular Screening Center, 2010) are described below.

The target of this assay is Aminopeptidase N (Plasmodium falciparum (isolate 3D7)) (UniProt O96935). As to the kind of experiment: recombinant PfM1AAP inhibitors, late-stage follow-up, biochemical, fluorescence, recombinant enzyme, assay provider (AID 492978). Conditions: H-Leu-NHMec fluorescence, at 5 µM, stronger effect = higher value. The procedure, abridged: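 Read-out basis: % inhibition relative to uninhibited enzyme. Test system: recombinant P. falciparum M1 aminopeptidase. Incubation: 10 min preincubation, 30 min kinetic reading. Measured by: kinetic fluorescence, excitation 370 nm, emission 460 nm. Benchmarks: no-inhibitor enzyme wells and no-enzyme background wells. Reagent: fluorogenic substrate H-Leu-NHMec at 50 µM final. Dosing: one dose, 5 µM.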

Each structure is given as a SMILES string. Active and inactive are the calls of the source.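 The calls were made as follows: active = inhibition of the malaria parasite aminopeptidase at 45% or more; inactive = inhibition below 45%.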

Aminopeptidase N (Plasmodium falciparum (isolate 3D7)), sequence (O96935 whole entry, looked up): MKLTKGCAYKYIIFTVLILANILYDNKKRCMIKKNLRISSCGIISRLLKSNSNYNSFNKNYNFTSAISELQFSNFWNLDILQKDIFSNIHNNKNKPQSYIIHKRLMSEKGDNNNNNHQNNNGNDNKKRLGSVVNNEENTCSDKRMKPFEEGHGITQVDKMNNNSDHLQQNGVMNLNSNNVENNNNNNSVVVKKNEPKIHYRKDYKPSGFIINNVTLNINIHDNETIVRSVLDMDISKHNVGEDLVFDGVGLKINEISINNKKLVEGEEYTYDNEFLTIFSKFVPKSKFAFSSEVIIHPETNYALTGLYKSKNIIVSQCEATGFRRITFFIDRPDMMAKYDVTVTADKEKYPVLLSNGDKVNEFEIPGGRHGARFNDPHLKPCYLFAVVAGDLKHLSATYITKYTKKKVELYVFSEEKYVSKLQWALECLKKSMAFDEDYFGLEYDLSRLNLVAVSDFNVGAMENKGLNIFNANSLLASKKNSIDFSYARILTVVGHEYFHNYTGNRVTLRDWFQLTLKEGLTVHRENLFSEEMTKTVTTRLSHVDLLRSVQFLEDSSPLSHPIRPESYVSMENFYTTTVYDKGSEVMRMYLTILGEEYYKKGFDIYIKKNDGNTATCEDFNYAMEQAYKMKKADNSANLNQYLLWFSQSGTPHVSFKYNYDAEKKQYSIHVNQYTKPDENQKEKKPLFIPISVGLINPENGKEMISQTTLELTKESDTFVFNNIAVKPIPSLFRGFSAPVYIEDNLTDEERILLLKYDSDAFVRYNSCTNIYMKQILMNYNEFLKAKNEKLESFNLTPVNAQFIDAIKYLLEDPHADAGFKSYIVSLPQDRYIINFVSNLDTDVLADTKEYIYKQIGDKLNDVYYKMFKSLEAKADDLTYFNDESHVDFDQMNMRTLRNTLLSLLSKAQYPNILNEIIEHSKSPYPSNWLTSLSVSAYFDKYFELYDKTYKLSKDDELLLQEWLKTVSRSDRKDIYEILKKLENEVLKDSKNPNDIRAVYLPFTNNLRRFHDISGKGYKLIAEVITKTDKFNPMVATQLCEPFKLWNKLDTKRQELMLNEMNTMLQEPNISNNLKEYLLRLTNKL

Regarding `O=C(O)CCC(=O)N1N=C(c2c(-c3ccccc3)c3cc(Cl)ccc3[nH]c2=O)CC1c1cccs1` (stereo not drawn), the inhibition is 13% (inactive).

Turning to `O=C(NCc1ccco1)C1CCCN(S(=O)(=O)c2cccc3nonc23)C1` (stereo not drawn), the inhibition is 17% (inactive). Take `O=C1/C(=C/c2cccs2)SC(=S)N1NS(=O)(=O)c1ccccc1`: the inhibition is 20% (inactive). In the case of `O=C(NCCC1=CCCCC1)C1CCN(S(=O)(=O)c2ccc(Br)s2)CC1`, the inhibition is 45%.

For `O=C(NCc1cccc(F)c1)C1CCN(S(=O)(=O)Cc2ccccc2)CC1`, the inhibition was 69%. For the molecule `O=C1N=c2ccccc2=C1c1sc(=S)n(NC(=O)c2ccccc2)c1O`, the inhibition was 13% (inactive).

Turning to `CC(=O)N1N=C(c2c(O)n(C)c(=O)n(C)c2=O)CC1c1ccccc1` (stereo not drawn), the inhibition is 7% (inactive).

As to `O=C(O)CCC(=O)N1N=C(c2c(-c3ccccc3)c3cc(Cl)ccc3[nH]c2=O)CC1c1ccco1` (stereo not drawn), the inhibition was 13% (inactive). With `COc1ccccc1-c1nc2ccccc2c(=O)n1NC(=O)c1cccs1`, the inhibition is 38% (inactive). Take `O=C1N=c2ccccc2=C1c1sc(=S)n(NC(=O)c2cccc(O)c2)c1O`: the inhibition was 48%. For the molecule `O=C(Nn1c(C2CCC2)nc2ccccc2c1=O)c1cccs1`, the inhibition was 8% (inactive).

With `COc1ccc(OC)c(/C=C2\SC(=S)N(C(C(=O)O)c3ccccc3)C2=O)c1` (stereo not drawn), the inhibition was 16% (inactive). As to `COc1ccc(C2CC(c3c(-c4ccccc4)c4cc(Cl)ccc4[nH]c3=O)=NN2C(=O)CCC(=O)O)cc1` (stereo not drawn), the inhibition was 0% (inactive).
